Test results as given in article PMC12646499 (Journal of Chemical Information and Modeling, 2025).
Values belong to the molecule of their own block, whether it stands above or below them.

Key:
human PD-L1 = settings: binds human PD-L1; previously published; cited from earlier work
PD-1–PD-L1 interaction = PD-1–PD-L1 interaction (Homo sapiens, UniProt Q9NZQ7); assay: PD-1–PD-L1 TR-FRET assay; assay type: binding
Summary of the method: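 Test compound (from 5 mM DMSO stock, diluted in PBS) was preincubated 10 min with biotin-PD-L1 (added at 11 μg/mL) at room temperature in the dark. Eu-PD-1 (0.8 μg/mL) plus acceptor dye was then added for 1.5 h. Single doses were 5 and 25 μM final; dose-response used a 5:1 serial dilution. The 665/620 nm ratio (excitation 337 nm) was normalised to controls with and without PD-L1, in triplicate. IC50 came from nonlinear regression.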

[1] = tested in clinical trials but discontinued; cited from earlier work
PD-L1 = settings: ligand in PDB 5N2F; cited from earlier work
[2] = test system: LS 180 colorectal adenocarcinoma cells bearing the K-Ras G12D mutation; assay: MTT cell toxicity assay in LS 180 cells; assay type: cell-based; settings: 48 h
Summary of the method: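 LS 180 cells were grown in DMEM with 10% FBS at 37 °C and 5% CO2, then seeded at 5000 cells/well in DMEM with 5% FBS and left to attach for 24 h. Test compound was added at 10, 4, 1.6 or 0.64 μM final, with 0.2% DMSO, in sextuplicate, for 48 h. MTT (0.35 mg/mL final) was added for 4 h, then DMF/SDS/HCl/acetic acid stop solution overnight at room temperature. A570 was read as % survival versus no compound.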

Chain of PD-1–PD-L1 interaction (Q9NZQ7 19-238 limits assumed): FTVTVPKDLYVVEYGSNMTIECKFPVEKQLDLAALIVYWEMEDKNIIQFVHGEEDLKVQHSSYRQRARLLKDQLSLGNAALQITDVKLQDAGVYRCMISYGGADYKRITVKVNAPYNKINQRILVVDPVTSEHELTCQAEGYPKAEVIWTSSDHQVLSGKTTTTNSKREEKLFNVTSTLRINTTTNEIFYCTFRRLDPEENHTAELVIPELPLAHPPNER

IC50 (PD-1–PD-L1 interaction): 5.6 nM
activity at 5 μM (in words) (PD-1–PD-L1 interaction; 5 μM): complete loss of activity
Structure (SMILES): Cc1c(Nc2nccc3cc(CN4CC[C@@H](O)C4)cnc23)cccc1-c1cccc(-c2nc3cc(CN4CC[C@@H](C(=O)O)C4)cc(C#N)c3o2)c1C [INCB086550]
IC50 (human PD-L1): 3.1 nM
toxicity in clinical trials (in words) [1]: high toxicity

Structure (SMILES): Cc1c(COc2cc(F)c(CNC[C@@H](O)CC(=O)O)cc2F)cccc1-c1ccc2c(c1)OCCO2 [BMS-200]
IC50 (PD-L1): 3.1 nM

Structure (SMILES): C#Cc1c(F)ccc2cc(O)cc(-c3ncc4c(N5CC6CCC(C5)N6)nc(OC[C@@]56CCCN5C[C@H](F)C6)nc4c3F)c12 [MRTX1133]
GI50 [2]: submicromolar
